Assay results taken from ChEMBL document CHEMBL1121957, “Imidodisulfamides. 2. Substituted 1,2,3,4-tetrahydroisoquinolinylsulfonic imides as antagonists of slow-reacting substance of anaphylaxis” (1982).

Species: Cavia porcellus
Experiment: Percent inhibition of SRS-A induced contraction minus percent inhibition of 25 mM KCl induced contractions at a conc of 5(uM); Percent enhancement of tissue contraction compared to control
Type: functional
In short: (§1)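 Ileum segments (proximal to Peyer's patch) from male Hartley guinea pigs (400–600 g) were held in modified Tyrode's at 37.5 °C under 95% O2-5% CO2, with isometric recording. Partially purified guinea pig SRS-A or 25 mM KCl was dosed for 60–80% maximal contraction, then reapplied after 15 min compound exposure with five bath changes. Value is percent inhibition versus vehicle controls (3 vs 3 tissues), SRS-A minus KCl.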

SMILES	Inhibition
COc1ccc2c(c1OC)CN(S(=O)(=O)NS(=O)(=O)N1CCc3ccc(OC)c(OC)c3C1)CC2	5%
COc1ccc2c(c1)CN(S(=O)(=O)NS(=O)(=O)N1CCc3ccc(OC)cc3C1)CC2	6%

Species: Cavia porcellus
Experiment: Percent inhibition of SRS-A induced contraction minus percent inhibition of 25 mM KCl induced contractions at a conc of 50(uM); Not statistically significant
Type: functional
In short: as §1

SMILES	Inhibition
O=S(=O)(NS(=O)(=O)N1CCc2ccccc2C1)N1CCc2ccccc2C1	10%

Species: Cavia porcellus
Experiment: Percent inhibition of SRS-A induced contraction minus percent inhibition of 25 mM KCl induced contractions at a conc of 5(uM); Not statistically significant
Type: functional
In short: as §1

SMILES	Inhibition
O=S(=O)(NS(=O)(=O)N1CCc2c(Cl)cccc2C1)N1CCc2c(Cl)cccc2C1	8%
O=S(=O)(NS(=O)(=O)N1CCc2cc(Cl)c(Cl)c(Cl)c2C1)N1CCc2cc(Cl)c(Cl)c(Cl)c2C1	11%
CC(=O)c1ccc2c(c1)CN(S(=O)(=O)NS(=O)(=O)N1CCc3ccc(C(C)=O)cc3C1)CC2	4%
O=S(=O)(NS(=O)(=O)N1CCc2cccc(Cl)c2C1)N1CCc2cccc(Cl)c2C1	16%
O=S(=O)(NS(=O)(=O)N1CCc2c(Br)cc(Br)c(Br)c2C1)N1CCc2c(Br)cc(Br)c(Br)c2C1	7%

Species: Cavia porcellus
Experiment: Percent inhibition of SRS-A induced contraction minus percent inhibition of 25 mM KCl induced contractions at a conc of 5(uM)
Type: functional
In short: as §1

SMILES	Inhibition
CSc1ccc2c(c1Cl)CN(S(=O)(=O)NS(=O)(=O)N1CCc3ccc(SC)c(Cl)c3C1)CC2	25%
O=S(=O)(NS(=O)(=O)N1CCc2c(Cl)c(Cl)c(Cl)c(Cl)c2C1)N1CCc2c(Cl)c(Cl)c(Cl)c(Cl)c2C1	14%
O=S(=O)(NS(=O)(=O)N1CCc2c(Br)cccc2C1)N1CCc2c(Br)cccc2C1	29%
O=S(=O)(NS(=O)(=O)N1CCc2c(Br)ccc(Br)c2C1)N1CCc2c(Br)ccc(Br)c2C1	50%
COc1ccc(OC)c2c1CCN(S(=O)(=O)NS(=O)(=O)N1CCc3c(OC)ccc(OC)c3C1)C2	12%
O=S(=O)(NS(=O)(=O)N1CCc2cc(Cl)ccc2C1)N1CCc2cc(Cl)ccc2C1	1%
O=S(=O)(NS(=O)(=O)N1CCc2ccc(C(F)(F)F)c(C(F)(F)F)c2C1)N1CCc2ccc(C(F)(F)F)c(C(F)(F)F)c2C1	27%
O=S(=O)(NC1CC1c1ccc(Cl)c(Cl)c1)NS(=O)(=O)NC1CC1c1ccc(Cl)c(Cl)c1 (centres undefined)	42%
CC1c2c(ccc(Cl)c2Cl)CCN1S(=O)(=O)NS(=O)(=O)N1CCc2ccc(Cl)c(Cl)c2C1C (centres undefined)	48%
O=S(=O)(NS(=O)(=O)N1CCc2ccc([S+]([O-])C(Cl)(Cl)Cl)cc2C1)N1CCc2ccc([S+]([O-])C(Cl)(Cl)Cl)cc2C1 (centres undefined)	28%
O=S(=O)(NC1CC1c1ccccc1)NS(=O)(=O)NC1CC1c1ccccc1 (centres undefined)	17%
O=S(=O)(NS(=O)(=O)N1CCc2ccc(Br)cc2C1)N1CCc2ccc(Br)cc2C1	26%
O=S(=O)(NS(=O)(=O)N1CCc2ccc(Cl)c(Cl)c2C1c1ccccc1)N1CCc2ccc(Cl)c(Cl)c2C1c1ccccc1 (centres undefined)	20%
O=S(=O)(NS(=O)(=O)N1CCc2ccc(Cl)c(Cl)c2C1Cc1ccccc1)N1CCc2ccc(Cl)c(Cl)c2C1Cc1ccccc1 (centres undefined)	8%
CCCCCCC1c2c(ccc(Cl)c2Cl)CCN1S(=O)(=O)NS(=O)(=O)N1CCc2ccc(Cl)c(Cl)c2C1CCCCCC (centres undefined)	-5%
O=S(=O)(NS(=O)(=O)N1CCc2c(cccc2-c2ccccc2)C1)N1CCc2c(cccc2-c2ccccc2)C1	13%
O=S(=O)(NS(=O)(=O)N1CCc2ccc(Cl)c(Cl)c2C1C1CCCC1)N1CCc2ccc(Cl)c(Cl)c2C1C1CCCC1 (centres undefined)	4%
O=S(=O)(NS(=O)(=O)N1CCc2ccc(Cl)c(SC(F)(F)C(F)F)c2C1)N1CCc2ccc(Cl)c(SC(F)(F)C(F)F)c2C1	22%
Cc1ccc2c(c1Cl)CN(S(=O)(=O)NS(=O)(=O)N1CCc3ccc(C)c(Cl)c3C1)CC2	34%
O=S(=O)(NS(=O)(=O)N1CCc2cc(Cl)c(Cl)cc2C1)N1CCc2cc(Cl)c(Cl)cc2C1	40%
O=S(=O)(NS(=O)(=O)N1CCc2ccc(Cl)c(Cl)c2C1)N1CCc2ccc(Cl)c(Cl)c2C1	42%
O=S(=O)(NS(=O)(=O)N1CCc2cc(Cl)ccc21)N1CCc2cc(Cl)ccc21	13%
O=S(=O)(NS(=O)(=O)N1CCc2ccc(Cl)c(Cl)c2C1C1CC1)N1CCc2ccc(Cl)c(Cl)c2C1C1CC1 (centres undefined)	47%
CC1Cc2ccc(Cl)c(Cl)c2CN1S(=O)(=O)NS(=O)(=O)N1Cc2c(ccc(Cl)c2Cl)CC1C (centres undefined)	18%
COc1ccc2c(c1Cl)CN(S(=O)(=O)NS(=O)(=O)N1CCc3ccc(OC)c(Cl)c3C1)CC2	20%
O=S(=O)(NS(=O)(=O)N1CCc2ccc(Cl)cc2C1)N1CCc2ccc(Cl)cc2C1	18%

Species: Cavia porcellus
Experiment: Percent inhibition of SRS-A induced contraction minus percent inhibition of 25 mM KCl induced contractions at a conc of 50(uM)
Type: functional
In short: as §1

SMILES	Inhibition
O=S(=O)(NS(=O)(=O)N1CCc2cc(Cl)ccc2C1)N1CCc2cc(Cl)ccc2C1	1%
O=S(=O)(NS(=O)(=O)N1CCc2ccccc2CC1)N1CCc2ccccc2CC1	14%
O=S(=O)(NC1Cc2ccccc2C1)NS(=O)(=O)NC1Cc2ccccc2C1	11%
O=S(=O)(NC1CCCC[C@@H]1c1ccccc1)NS(=O)(=O)NC1CCCC[C@H]1c1ccccc1 (some centres undefined)	41%
O=S(=O)(NS(=O)(=O)N1CCc2ccccc21)N1CCc2ccccc21	-13%
